# Hits are enriched below; roughly 3% of the tested compounds scored in any of these assays.
# PLC-beta3 inh: inhibitors of human phospholipase C beta3; inhibition, % at 12.2 µM; AID 720704; Q01970; 370,000 tested, 0.18% active; Purified PLC-beta3, fluorogenic substrate, fluorescence;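 note: 0% = median of compound wells on plate and 100% = full blocker control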
# DDE Tn6 FP inh: disrupts Tn6 cyclic peptide binding to fibrin D-Dimer-E complex; P02675; Fibrin DD(E) TRITC-Tn6 fluorescence polarization displacement; 370,000 tested, 0.21% active; inhibition, % at 8.3 µM;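 active = inhibition above a per-campaign cutoff: mean of compounds within control limits plus 3 SD, cut at about 15% in these data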;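 note: 0% = median of all compound wells on the plate and 100% = blocking peptide control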
# PLC-gamma1 inh: inhibitors of human phospholipase C gamma1; AID 720700; P19174; purified PLC-gamma1, fluorogenic substrate, fluorescence; inhibition, % at 12.2 µM; 370,000 tested, 0.84% active; in the data active = inhibition above about 9.5%
# KLK7 zymogen act: proKLK7 (human) activation, primary screen; P49862; 370,000 tested, 0.9% active; purified proKLK7, EDANS-DABCYL substrate fluorescence; 100% is mature enzyme control, 0% vehicle; activation, % at 7 µM;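 active = activation above the mean of all tested compounds plus 3 SD, computed per campaign excluding outliers beyond control limits, cut at about 13% in these data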
# Tn7 DDE FP: DD(E)-Tn7 binding inhibition, primary FP screen. P02675. 370,000 tested, 0.13% active. inhibition, % at 8.3 µM. AID 720508. FP displacement of FITC-Tn7 peptide from fibrin DD(E); 0% = median of compound wells per plate;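 active = inhibition above the mean of compounds falling within the control limits plus 3 SD of them, cut at about 14% in these data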;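 note: 0% = plate median of compound wells and 100% = 10 µM Aha-Tn7 peptide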
#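 Assay system: Human clot-derived fibrin DD(E) complex | Buffer or medium: Tris/NaCl/CaCl2 buffer, pH 7.8 | Repeats: One replicate per compound | Benchmarks: Aha-Tn7 high control | Measure: % inhibition scaled between sample-field median and high-control FP | Schedule: 10 min plus 3 h, room temperature | Signal: Fluorescence polarization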
# CendR NRP1 mod: NRP-1/CendR interaction modulation; O14786; FAM-RPARPAR peptide binding to NRP-1, fluorescence polarization; inhibition, % at 25 µM; 360,000 tested, 0.85% active;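 active = inhibition or corrected inhibition above about 18%, plus a signal ratio from 0.5 to 1.5, limit read from the data, passing the limit was not always enough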
# Target sequence (O14786 whole entry, looked up): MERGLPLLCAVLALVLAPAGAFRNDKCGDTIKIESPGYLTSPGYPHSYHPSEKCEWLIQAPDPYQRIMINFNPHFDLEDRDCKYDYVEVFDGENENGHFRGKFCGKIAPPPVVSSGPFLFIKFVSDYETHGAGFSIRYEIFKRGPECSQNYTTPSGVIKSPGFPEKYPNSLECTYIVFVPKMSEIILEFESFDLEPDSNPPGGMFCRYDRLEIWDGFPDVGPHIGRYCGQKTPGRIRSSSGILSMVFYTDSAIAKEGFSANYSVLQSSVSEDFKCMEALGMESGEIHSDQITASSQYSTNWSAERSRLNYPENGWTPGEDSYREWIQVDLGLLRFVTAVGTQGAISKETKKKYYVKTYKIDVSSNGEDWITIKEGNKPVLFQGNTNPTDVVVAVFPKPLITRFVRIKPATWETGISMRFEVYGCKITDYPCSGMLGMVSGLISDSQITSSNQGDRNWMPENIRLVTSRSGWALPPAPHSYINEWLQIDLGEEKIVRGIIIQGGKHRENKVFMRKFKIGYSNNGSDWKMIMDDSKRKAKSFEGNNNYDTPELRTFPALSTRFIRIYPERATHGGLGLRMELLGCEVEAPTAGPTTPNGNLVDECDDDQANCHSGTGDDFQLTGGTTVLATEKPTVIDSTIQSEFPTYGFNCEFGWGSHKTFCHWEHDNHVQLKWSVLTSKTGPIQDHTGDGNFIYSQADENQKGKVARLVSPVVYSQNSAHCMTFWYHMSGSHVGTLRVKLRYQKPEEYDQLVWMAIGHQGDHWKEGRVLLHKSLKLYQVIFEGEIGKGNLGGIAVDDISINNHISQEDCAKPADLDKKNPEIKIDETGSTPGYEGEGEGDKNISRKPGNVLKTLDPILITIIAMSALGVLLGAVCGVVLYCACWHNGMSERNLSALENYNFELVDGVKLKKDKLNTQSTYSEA
# PLCgamma1 ctr: counter-screen for PLC-beta3 inhibitors: inhibitors of human PLC-gamma1 | shares compounds with PLC-gamma1 inh | purified PLC-gamma1, fluorogenic substrate, fluorescence | inhibition, % at 12.3 µM | 3,300 tested, 3.1% active | AID 743258; in the data active = inhibition above about 9.5%
# PLCbeta3 conf: confirmation of human PLC-beta3 inhibitors; shares compounds with PLC-gamma1 inh; purified PLC-beta3, fluorogenic substrate fluorescence; inhibition, % at 12.3 µM; 3,300 tested, 1% active; AID 743261
# Starred values were filed as active, the others as inactive; i = inactive; . = not tested or not shown. Cut-off read from the data, not from the text of the source, unless noted: active = inhibition above about 11%; inactive = the rest.
SMILES,PLC-beta3 inh,DDE Tn6 FP inh,PLC-gamma1 inh,KLK7 zymogen act,Tn7 DDE FP,CendR NRP1 mod,PLCgamma1 ctr,PLCbeta3 conf
CCn1cc(C(=O)NCC2CCCO2)c2cc(OC)c(OC)cc2c1=O (configuration not stated),1.6,2.4,2.1,0.1,-8.1,-10.6,.,.
CN(Cc1ccccc1)C(=O)c1ccc(NC(=O)Cc2ccc(NC(=O)C3CCN(C(=O)C4CCCC4)CC3)cc2)cc1,5.3,-10.5,10.0*,0.6,-2.8,-4.3,-3.8,3.0
O=C(NNS(=O)(=O)c1ccc(Cl)cc1)c1ccc(S(=O)(=O)N2CCCCC2)cc1,11.1*,2.2,5.0,0.7,-7.8,3.9,-4.1,-6.1
CCC(CC)NC(=O)O[C@H]1CC[C@@]23CCCN2C(=O)CCC[C@H]3C1,-0.6,-5.4,1.3,.,-3.2,.,.,.
CC(C)(C)OC(=O)n1cc(-c2ccccc2)c2c(-c3ccccc3)c(O)ccc21,-2.5,-1.2,0.9,-0.4,-0.7,.,.,.
O=C(CCNC(=O)c1ccccc1Cl)Nc1ccc2c(c1)OCO2,9.7,-2.4,11.0*,-0.1,-1.1,-16.0,-1.9,-1.0
Cc1ccc(C(=O)NCC(=O)OCc2nc3sc(C)c(C)c3c(=O)[nH]2)cc1,-0.3,-0.1,-0.4,-0.1,2.2,.,.,.
O=C(O)c1ccc(N=Nc2c(O)[nH]c3ccc(Br)cc23)cc1,-7.7,-2.3,0.6,0.2,-2.1,-149.6,.,.
O=C(CNCc1ccc(Cl)cc1)Nc1ccc2c(c1)OCCO2,0.9,-0.8,10.2*,-0.4,-0.6,4.4,-5.6,1.3
COC(=O)c1sccc1NC(=O)CN(C)NS(=O)(=O)c1ccc(F)cc1,4.3,1.0,12.1*,0.8,11.0,11.3,-6.5,0.3
COc1ccc(C2C(C(=O)Nc3ccc(Cl)c(Cl)c3)CCC(=O)N2c2ccc(OC)cc2)cc1 (configuration not stated),0.5,4.9,0.3,0.3,-4.9,.,.,.
CC(C)c1ccc(C(=O)Nc2cc(Cl)ccc2C(=O)O)cc1,-5.3,1.6,0.4,.,-6.7,.,.,.
Cc1c(NC(=O)C2CCCN(S(=O)(=O)c3ccccc3[N+](=O)[O-])C2)c(=O)n(-c2ccccc2)n1C (configuration not stated),3.2,-2.0,3.5,-0.3,1.3,.,.,.
CCOC(=O)c1cc(-c2csc(Nc3c(C)cc(C)cc3C)n2)on1,1.5,-7.3,9.8*,-0.3,-0.9,13.4,-7.8,-4.4
Cc1ccc(OCc2nnc(SCC(=O)Nc3ccc(S(N)(=O)=O)cc3)n2-c2ccc(Cl)cc2)cc1,2.1,-1.5,6.3,-0.1,-4.6,.,.,.
Cc1cccc(NC(=O)C2CCCN2S(=O)(=O)c2cccc3cccnc23)c1C (configuration not stated),0.6,-0.6,0.5,0.0,-0.6,.,.,.
O=C1NC(=O)c2cc(Oc3ccc([N+](=O)[O-])cc3)ccc21,10.7*,-0.6,11.2*,0.4,-8.7,19.4,-4.8,-1.6
CC(OC(=O)c1ccc2c(c1)OCO2)C(=O)NC1CCCCC1C (configuration not stated),3.0,-3.8,0.1,0.7,0.1,-5.5,.,.
CCN(CC)S(=O)(=O)c1ccc(C(=O)OCn2nnc3ccccc3c2=O)cc1,16.9*,6.4,7.0,0.5,4.8,-7.6,-2.1,-0.7
Cc1ccccc1-c1cc(C(=O)NCc2ccc(OC(F)(F)F)cc2)n(CC2CC(c3cccnc3)=NO2)n1 (configuration not stated),1.1,1.0,11.4*,-0.2,-5.1,4.4,-3.2,-8.0
O=C1CCCC(O)=C1N=Nc1ccc(C(=O)O)cc1,1.7,-6.6,12.8*,-0.1,-1.6,-5.3,8.0,6.8
OC(c1ccccc1)(c1ccccc1)C1CCN(CCCNc2ccccc2F)CC1,2.8,-2.4,1.6,0.2,2.2,.,.,.
CCOC(=O)c1ncn2c1C(=O)OC2(C)C,6.1,-0.1,14.7*,0.3,0.4,-10.2,-1.2,2.1
CC(=O)Nc1ccc(NC(=O)CSc2nnc(-c3n[nH]c4c3CCC4)n2N)cc1,3.5,-5.6,0.1,-0.2,3.8,.,.,.
CCN(CC)CCNC(=O)c1ccc(NC(=O)c2cccc(S(=O)(=O)N3CCc4ccccc43)c2)cc1,-5.3,-0.5,1.9,0.1,-2.3,-9.6,.,.
SMILES,PLC-beta3 inh,DDE Tn6 FP inh,PLC-gamma1 inh,KLK7 zymogen act,Tn7 DDE FP,CendR NRP1 mod,PLCgamma1 ctr,PLCbeta3 conf
CC(C)[C@H](NC(=O)c1ccccc1)C(=O)OCc1nnc(-c2ccccc2)o1,-4.5,-6.2,12.2*,-0.4,-4.2,5.5,-2.7,-1.0
Cc1nc(N2CCN(C(=O)COc3ccccc3C)CC2)c2c3c(sc2n1)CCCC3,0.3,-0.5,-1.7,.,-0.3,.,.,.
CCCc1cc(=O)oc2cc(C)cc(OCC(=O)Nc3ccccn3)c12,-71.8,8.9,-47.0,1.3,-2.7,4.7,.,.
COC(=O)C1=C(C)N(Cc2ccc(C(F)(F)F)cc2)C(=NCc2ccc(OC)cc2)NC1c1ccccc1C(F)(F)F (configuration not stated),3.7,-2.6,9.9*,0.0,-5.0,.,-4.7,-5.2
O=C(Nc1ccc2ccccc2c1)NC1CCCCN(Cc2ccc(Cl)cc2)C1=O (configuration not stated),2.6,1.7,2.6,0.4,1.2,.,.,.
COc1cccc(C(=O)NCCN2CCOCC2)c1,0.6,-3.6,2.0,-0.3,-4.6,6.1,.,.
Cc1cccc(C)c1NC(=O)[C@H]1CC(=O)O[C@@H]1c1ccccc1,5.0,-2.5,8.2,0.0,0.4,.,.,.
Clc1ccc(CNCC2CCCO2)c(Cl)c1 (configuration not stated),-1.1,-1.9,10.5*,-0.2,-6.5,11.1,-0.4,1.5
NS(=O)(=O)c1ccc(N/N=C/c2ccc(O)c(O)c2O)c([N+](=O)[O-])c1,2.4,-8.9,11.6*,0.1,1.1,21.0,4.9,2.9
CCCCCN1CCCCC(NC(=O)C(C)(C)C)C1=O (configuration not stated),2.4,4.6,1.4,0.0,0.0,.,.,.
CC(=O)Nc1cnc(NC(=O)c2cccc(F)c2)cc1C,10.9*,2.0,6.7,-0.2,9.5,3.7,1.3,-1.4
CC(COc1cccc(Cl)c1)CN1CCC(C(O)(c2ccccc2)c2ccccc2)CC1 (configuration not stated),3.1,-5.6,5.1,0.2,1.8,.,.,.
